Each structure is given as a SMILES string.

We go through 14 compounds from ChEMBL document CHEMBL1143591, “Synthesis and biological evaluation of 11-substituted 6-aminobenzo[c]phenanthridine derivatives, a new class of antitumor agents” (2005).

Assay type in all cases: functional
Holding throughout (conditions): Homo sapiens

The subject of assay [1] is CCRF-CEM. As to the kind of experiment: Concentration required to inhibit 50% cell growth of CCRF-CEM Leukemia cell line. Put shortly:
(§1)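 Tested in the NCI in vitro Human Tumor Cell Line Screen. The GI50 is the concentration that causes 50% inhibition of net cell growth and is reported as the log of the molar concentration. If that level is not reached or is exceeded, the value is given as greater or less than the highest or lowest drug concentration.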

Assay [2] concerns RPMI-8226. As to the kind of experiment: Concentration required to inhibit 50% cell growth of RPMI-8226 Leukemia cell line. Put shortly: as §1
Assay [3] relates to MOLT-4. As to the kind of experiment: Concentration required to inhibit 50% cell growth of MOLT-4 Leukemia cell line. Put shortly:
as §1

The subject of assay [4] is HL-60. As to the kind of experiment: Concentration required to inhibit 50% cell growth of HL-60 Leukemia cell line. In short, it runs like this:
as §1

Assay [5] relates to K562. As to the kind of experiment: Concentration required to inhibit 50% cell growth of K-562 Leukemia cell line. Put shortly:
as §1

In the case of `COc1ccc(-c2cc3ccccc3c3nc(N)c4ccccc4c23)c(OC)c1OC`, the GI50 (commonly the concentration at which growth is held to half of that of the control) in assay [1] is 0.372 µM; in assay [2], 0.288 µM; in assay [3], 0.437 µM; in assay [4], 0.38 µM; in assay [5] it was 0.339 µM.

Consider `Nc1nc2c(c3ccccc13)[C@@H](c1ccc3c(c1)OCO3)Cc1ccccc1-2`, for which the GI50 in assay [1] is 3.55 µM; in assay [2], 3.31 µM; in assay [3], 4.79 µM; in assay [4], 5.5 µM; in assay [5], 3.09 µM.

On to `COc1cc([C@H]2Cc3ccccc3-c3nc(N)c4ccccc4c32)cc(OC)c1O`, for which the concentration for 50% growth inhibition (GI50) in assay [1] was 0.871 µM; in assay [2], 0.427 µM; in assay [3], 0.631 µM; in assay [4], 0.288 µM; in assay [5], 0.282 µM.

For the compound `COc1cc([C@H]2Cc3ccccc3-c3nc(N)c4ccccc4c32)cc(OC)c1OC`, the concentration for 50% growth inhibition (GI50) was 2.63 µM in assay [1]; 1.82 µM in assay [2]; 2.63 µM in assay [3]; 1.7 µM in assay [4]; 0.813 µM in assay [5].

For `Nc1nc2c3ccccc3cc(-c3ccco3)c2c2ccccc12`, the 50% growth inhibitory concentration (GI50) is 9.77 µM in assay [1]; 4.57 µM in assay [2]; 1.2 µM in assay [3]; 0.437 µM in assay [4]; 4.07 µM in assay [5].

For the compound `COc1ccc(-c2cc3ccccc3c3nc(N)c4ccccc4c23)cc1OC`, the GI50 is 0.17 µM in assay [1]; 0.126 µM in assay [2]; 0.234 µM in assay [3]; 0.0617 µM in assay [4]; 0.0457 µM in assay [5].

As for `COc1ccc([C@H]2Cc3ccccc3-c3nc(N)c4ccccc4c32)cc1O`, the concentration for 50% growth inhibition (GI50) in assay [1] is 13.8 µM; in assay [2], 5.01 µM; in assay [3], 14.5 µM; in assay [4] it was 8.13 µM; in assay [5], 1.62 µM.

Take `COc1cc(-c2cc3ccccc3c3nc(N)c4ccccc4c23)cc(OC)c1OC`: the 50% growth inhibitory concentration (GI50) in assay [1] was 0.288 µM; in assay [2], 0.24 µM; in assay [3], 0.372 µM; in assay [4], 0.0631 µM; in assay [5], 0.0794 µM.

Take `COc1ccc(-c2cc3ccccc3c3nc(N)c4ccccc4c23)c(OC)c1`: the 50% growth inhibitory concentration (GI50) in assay [1] was 0.309 µM; in assay [2], 0.363 µM; in assay [3] it was 0.933 µM; in assay [4] it was 0.309 µM; in assay [5], 0.219 µM.

Consider `Nc1nc2c(c3ccccc13)[C@@H](c1ccco1)Cc1ccccc1-2`, for which the GI50 in assay [1] was 3.31 µM; in assay [2], 2.82 µM; in assay [3], 3.72 µM; in assay [4], 4.17 µM; in assay [5], 3.09 µM.

On to `COc1ccc(OC)c([C@H]2Cc3ccccc3-c3nc(N)c4ccccc4c32)c1`, for which the 50% growth inhibitory concentration (GI50) in assay [1] is 17.8 µM; in assay [2] it was 4.68 µM; in assay [3], 15.5 µM; in assay [4], 13.8 µM; in assay [5], 7.59 µM.

`Nc1nc2c3ccccc3cc(-c3ccc4c(c3)OCO4)c2c2ccccc12`: the concentration for 50% growth inhibition (GI50) was 4.07 µM in assay [1]; 2.82 µM in assay [2]; 3.31 µM in assay [3]; 4.47 µM in assay [4]; 0.794 µM in assay [5].

With `COc1ccc([C@H]2Cc3ccccc3-c3nc(N)c4ccccc4c32)c(OC)c1OC`, the GI50 in assay [1] was 20.9 µM; in assay [2], 4.27 µM; in assay [3], 3.47 µM; in assay [4], 6.76 µM; in assay [5] it was 4.27 µM.

Turning to `COc1ccc([C@H]2Cc3ccccc3-c3nc(N)c4ccccc4c32)cc1OC`, the GI50 in assay [1] is 1.12 µM; in assay [2], 2.4 µM; in assay [3], 2.95 µM; in assay [4], 7.08 µM; in assay [5], 2.82 µM.
